Each structure is given as a SMILES string.

The first series has as its system PC-12. Nature of the series: Cytotoxicity against rat PC12 cells assessed as effect on cell viability at 0.5 mM after 48 hrs by tetrazolium/formazan assay. The following applies: pc-12, 48 h, 500 µM.
Regarding `c1ccc2c(c1)CCNC2C1CCCCC1` (stereo unspecified), the Activity entry is “Toxic”.
The same measure, in the same setting: the entry for `CCCCCC1NCCc2ccccc21` (stereo unspecified) is “Toxic”; for `CCCCCCC1NCCc2ccccc21` (stereo unspecified) it is “Toxic”.
`CCCCC1NCCc2ccccc21` (stereo unspecified): the Activity result was “Toxic”.
The same measure, in the same setting: the result for `c1ccc2c(c1)CCNC2C1CCCC1` (stereo unspecified) reads “Toxic”.
With `c1ccc2c(c1)CCNC2C1CC1` (stereo unspecified), the Activity entry was “Toxic”.
Still for that read-out and setting: the result for `CCC1NCCc2ccccc21` (stereo unspecified) reads “Toxic”; that for `CCCC1NCCc2ccccc21` (stereo unspecified), “Toxic”.
Same read-out and setting: the entry for `c1ccc2c(c1)CCNC2C1CCC1` (stereo unspecified) is “Toxic”.

The subject of another series is PC-12. The series can be described thus: Induction of apoptosis in rat PC12 cells assessed as length of migrated cell nucleus at 1 mM after 3 hrs by comet assay. To be noted: pc-12, 3 h, 1000 µM. The series is classed as toxicity, cell-based. The procedure, abridged:
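PC12 cells (5×10^5/well in PBS(-)) exposed to 1.0 mM final compound for 3 h at 37 °C. Cells embedded in low-melt agarose, lysed 1 h at 4 °C, then alkaline unwinding 30 min. Electrophoresed at 15 V for 30 min and stained with SYBR Green. 200 cells scored per sample under fluorescence at ×200. Whole comet length measured with an ocular micrometer.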
On to `c1ccc2c(c1)CCNC2C1CCCCC1` (stereo unspecified), for which the Activity is 120 um.
Still for that read-out and setting: the result for `CCCCCCC1NCCc2ccccc21` (stereo unspecified) reads 150 um; that for `C[n+]1ccc(-c2ccccc2)cc1.[Cl-]`, 60 um.

The target in the next series is T1, Amine oxidase [flavin-containing] B (Homo sapiens, UniProt P27338).
T1 sequence (P27338 whole entry): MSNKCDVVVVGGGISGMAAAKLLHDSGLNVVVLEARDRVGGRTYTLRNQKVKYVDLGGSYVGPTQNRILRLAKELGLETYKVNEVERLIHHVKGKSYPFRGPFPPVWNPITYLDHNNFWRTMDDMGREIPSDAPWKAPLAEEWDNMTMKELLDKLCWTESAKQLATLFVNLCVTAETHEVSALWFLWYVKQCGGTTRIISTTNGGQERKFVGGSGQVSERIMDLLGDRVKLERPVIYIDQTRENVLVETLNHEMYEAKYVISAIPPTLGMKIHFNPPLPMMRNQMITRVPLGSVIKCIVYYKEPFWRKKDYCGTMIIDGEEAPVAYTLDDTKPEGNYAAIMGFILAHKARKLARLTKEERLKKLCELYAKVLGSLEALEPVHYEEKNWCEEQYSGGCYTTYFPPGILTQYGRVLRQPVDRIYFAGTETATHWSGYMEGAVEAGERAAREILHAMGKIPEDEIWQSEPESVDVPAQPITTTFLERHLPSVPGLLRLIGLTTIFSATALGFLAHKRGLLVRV
Nature of the series: Inhibition of MAOB at 100 nM after 60 mins using tyramine as substrate relative to control. To be noted: 1 h. Also noted: scale not given: the % may be the effect or the level left.
`C#CCN1CCc2ccccc2C1C` (stereo unspecified) returned an Activity at 0.1 µM of 101%.
For the compound `C#CCN1CCc2ccccc2C1C1CC1` (stereo unspecified), the Activity at 0.1 µM came to 98.4%.

The target in another series is T1, Amine oxidase [flavin-containing] B. The series can be described thus: Inhibition of MAOB at 100 nM after 60 mins using benylamine as substrate relative to control. Further details: scale not given: the % may be the effect or the level left. To be noted: 1 h.
The compound `C#CCN1CCc2ccccc2C1C` (stereo unspecified) showed an Activity at 0.1 µM of 99.4%.
The compound `C#CCN1CCc2ccccc2C1C1CC1` (stereo unspecified) gave an Activity at 0.1 µM of 97.5%.

The target of the next series is T2, Amine oxidase [flavin-containing] A (Homo sapiens, UniProt P21397).
T2 sequence (P21397 whole entry): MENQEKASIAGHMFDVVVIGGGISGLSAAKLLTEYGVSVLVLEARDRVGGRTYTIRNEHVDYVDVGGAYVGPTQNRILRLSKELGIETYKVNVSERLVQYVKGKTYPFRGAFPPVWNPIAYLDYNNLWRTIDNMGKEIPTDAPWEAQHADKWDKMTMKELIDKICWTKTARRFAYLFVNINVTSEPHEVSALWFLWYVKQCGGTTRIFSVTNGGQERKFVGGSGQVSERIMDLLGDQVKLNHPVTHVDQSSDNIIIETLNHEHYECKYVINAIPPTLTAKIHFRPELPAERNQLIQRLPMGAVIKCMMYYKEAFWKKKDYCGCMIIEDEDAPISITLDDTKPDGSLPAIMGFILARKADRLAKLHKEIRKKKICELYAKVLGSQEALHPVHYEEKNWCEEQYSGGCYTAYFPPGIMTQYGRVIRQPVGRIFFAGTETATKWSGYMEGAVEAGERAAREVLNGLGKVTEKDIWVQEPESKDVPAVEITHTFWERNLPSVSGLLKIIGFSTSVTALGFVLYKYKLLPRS
The series can be described thus: Inhibition of MAOA at 100 nM after 60 mins using tyramine as substrate relative to control. Also noted: scale not given: the % may be the effect or the level left. The following applies: 1 h. Put shortly: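 MAO-A enzyme (10 µg/mL) incubated with 0.5 mM tyramine and 100 nM compound for 60 min at 37 °C. H2O2 formed was detected with a peroxidase-coupled fluorogenic kit (ex 530/em 590 nm). Activity expressed as % of vehicle control. Means ± S.E., n = 8.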
`C#CCN1CCc2ccccc2C1C` (stereo unspecified) gave an Activity at 0.1 µM of 97.5%.
As for `C#CCN1CCc2ccccc2C1C1CC1` (stereo unspecified), the Activity at 0.1 µM was 96.2%.
With `C#CCN(C)[C@H](C)Cc1ccccc1` [SELEGILINE], the Activity at 0.1 µM worked out at 94.2%.

A further series relates to PC-12. Nature of the series: Cytotoxicity against rat PC12 cells assessed as effect on cell viability at 1 mM after 48 hrs by tetrazolium/formazan assay. The following applies: pc-12, 48 h, 1000 µM.
On to `CCCCCC1NCCc2ccccc21` (stereo unspecified), for which the Activity entry is “Toxic”.
Still for that read-out and setting: the entry for `CCCCCCC1NCCc2ccccc21` (stereo unspecified) is “Toxic”; for `CCCCC1NCCc2ccccc21` (stereo unspecified) it is “Toxic”.
For the compound `CCC1NCCc2ccccc21` (stereo unspecified), the Activity entry is “Toxic”.
Regarding `CCCC1NCCc2ccccc21` (stereo unspecified), the Activity result is “Toxic”.

Another series relates to PC-12. Nature of the series: Cytotoxicity against rat PC12 cells assessed as effect on cell viability at 0.01 mM after 48 hrs by tetrazolium/formazan assay. The series is classed as cell-based. To be noted: pc-12, 48 h, 10 µM. The procedure, abridged: (§1)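 PC12 cells in log growth, seeded at 3×10^5 cells/mL in serum-containing DMEM. After 24 h, medium replaced with the derivative diluted in serum-free DMEM. After 48 h exposure, CCK-8 (WST tetrazolium) added for 4 h at 37 °C. A490 read and viability expressed as % of untreated control. Means ± S.E., n = 3-6. Dunnett test after ANOVA.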
On to `c1ccc2c(c1)CCNC2C1CCCCC1` (stereo unspecified), for which the Activity result was “Non-toxic”.
Regarding `CCCCCCC1NCCc2ccccc21` (stereo unspecified), the Activity entry is on record as “Non-toxic”.
On the same count and under the same terms, the result for `c1ccc2c(c1)CCNC2C1CCCC1` (stereo unspecified) reads “Non-toxic”; that for `c1ccc2c(c1)CCNC2C1CC1` (stereo unspecified), “Non-toxic”.
Same read-out and setting: the entry for `c1ccc2c(c1)CCNC2C1CCC1` (stereo unspecified) is “Non-toxic”.

The next series concerns PC-12. Nature of the series: Cytotoxicity against rat PC12 cells assessed as effect on cell viability at 0.05 to 1 mM after 48 hrs by tetrazolium/formazan assay. The series is classed as cell-based. To be noted: pc-12, 48 h, 1000 µM. The procedure, abridged: as §1
In the case of `c1ccc2c(c1)CCNC2C1CCCCC1` (stereo unspecified), the Activity entry is reported as “Toxic”.
For the compound `CCCCCCC1NCCc2ccccc21` (stereo unspecified), the Activity result is “Toxic”.

For the origin of these results see ChEMBL document CHEMBL1154063, “Facile synthesis and in vitro properties of 1-alkyl- and 1-alkyl-N-propargyl-1,2,3,4-tetrahydroisoquinoline derivatives on PC12 cells” (Eur J Med Chem, 2009).
